Experiments:
Myeloperoxidase [1] = biological target: T1, Myeloperoxidase (Homo sapiens, UniProt P05164); experiment: Inhibition of recombinant MPO mediated taurine chlorination by microplate reader method; assay type: single protein
T1 sequence (P05164 whole entry): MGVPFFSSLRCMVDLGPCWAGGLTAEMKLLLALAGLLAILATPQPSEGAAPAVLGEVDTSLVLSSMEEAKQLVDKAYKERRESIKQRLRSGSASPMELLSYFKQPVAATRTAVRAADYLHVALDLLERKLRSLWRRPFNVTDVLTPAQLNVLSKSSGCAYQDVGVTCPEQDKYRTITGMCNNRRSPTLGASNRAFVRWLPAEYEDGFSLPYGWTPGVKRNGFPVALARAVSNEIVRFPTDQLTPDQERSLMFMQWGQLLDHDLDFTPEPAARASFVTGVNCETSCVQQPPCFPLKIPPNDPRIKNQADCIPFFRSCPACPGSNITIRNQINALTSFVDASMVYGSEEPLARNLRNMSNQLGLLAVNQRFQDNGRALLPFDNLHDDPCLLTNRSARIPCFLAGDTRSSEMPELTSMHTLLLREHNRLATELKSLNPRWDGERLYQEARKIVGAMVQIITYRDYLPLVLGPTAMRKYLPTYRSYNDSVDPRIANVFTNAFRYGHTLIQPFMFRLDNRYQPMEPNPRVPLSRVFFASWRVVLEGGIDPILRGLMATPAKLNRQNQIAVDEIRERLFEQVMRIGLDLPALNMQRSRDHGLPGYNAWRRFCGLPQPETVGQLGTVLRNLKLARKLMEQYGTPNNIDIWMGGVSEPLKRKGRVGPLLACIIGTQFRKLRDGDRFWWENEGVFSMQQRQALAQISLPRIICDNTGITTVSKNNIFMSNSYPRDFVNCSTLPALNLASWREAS
Outline: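 Recombinant MPO (40 nM) was incubated with taurine (15 mM) in pH 7.4 phosphate buffer (10 mM/300 mM NaCl) with compound up to 20 μM at 37 °C. The reaction was started with H2O2 (100 μM) and stopped with catalase after 5 min. Taurine chloramine was read with thionitrobenzoic acid at 412 nm. The no-H2O2 control was set as 100% inhibition. IC50 is the mean ± SD of 3 independent experiments.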

Myeloperoxidase [2] = biological target: T1, Myeloperoxidase; experiment: Inhibition of recombinant MPO mediated LDL oxidation using MPO/Cl-/H2O2 system
Outline: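 LDL was isolated from human plasma by ultracentrifugation. It was oxidised at 37 °C in PBS pH 7.2 with MPO (1 μg/mL), LDL (1000 μg/mL), HCl (4 mM), H2O2 (100 μM) and test drug, final concentrations. The reaction was stopped after 5 min on ice. Oxidised LDL was detected by ELISA with Mab AG9 (A405). Most IC50s came from three concentrations (1000, 100, 50 nM).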

[3] = biological target: T2, Myeloperoxidase (Homo sapiens) (UniProt P05164); experiment: Inhibition of recombinant MPO assessed as rate of electron donation to MPO redox intermediate compound I by sequential mixing stopped flow spectroscopy
T2 sequence (whole entry): T1 sequence (P05164 whole entry)
Outline: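 Stopped-flow kinetics at pH 7.4, 25 °C, in 200 mM phosphate buffer with 2% (v/v) organic solvent. Purified MPO (purity index at least 0.86) at 8 μM was premixed with 80 μM H2O2. Each kobs is the mean of at least three determinations. k3 was taken as the slope of kobs versus substrate concentration.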

[4] = biological target: T2, Myeloperoxidase (Homo sapiens); experiment: Inhibition of recombinant MPO assessed as rate of electron donation to MPO redox intermediate compound II by sequential mixing stopped flow spectroscopy
Outline: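 Stopped-flow at pH 7.4, 25 °C, in 200 mM phosphate buffer. Each kobs is the mean of at least three determinations. The second-order rate constant was taken as the slope of kobs versus substrate concentration.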

| SMILES | IC50 (Myeloperoxidase [1]) [µM] | IC50 (Myeloperoxidase [2]) [µM] | Activity [3] [×10⁷ /M/s] | Activity [4] [M⁻¹ s⁻¹] |
| --- | --- | --- | --- | --- |
| CN1CCN(CCCc2c[nH]c3ccc(F)cc23)CC1 | 0.35 | 0.31 |  |  |
| Fc1ccc2[nH]cc(CCN3CCCC3)c2c1 |  | 1.03 |  |  |
| NCCc1c[nH]c2ccc(F)cc12 |  | 0.94 |  |  |
| CNCCCc1c[nH]c2ccc(F)cc12 | 0.2 | 0.026 |  |  |
| Fc1ccc2[nH]cc(CCCN3CCCC3)c2c1 | 0.32 | 0.21 |  |  |
| NCCCCCc1c[nH]c2ccc(F)cc12 |  | 0.005 | 1 | 506 |
| NCCCCCCc1c[nH]c2ccc(F)cc12 |  | 0.58 |  |  |
| CCN(CC)Cc1c[nH]c2ccc(F)cc12 | 0.2 | > 1 |  |  |
| CN1CCN(CCc2c[nH]c3ccc(F)cc23)CC1 | 0.2 | 0.65 |  |  |
| CCN(CC)CCCc1c[nH]c2ccc(F)cc12 | 0.35 | 0.39 |  |  |
| CCNCCc1c[nH]c2ccc(F)cc12 | 0.3 | 0.85 |  |  |
| NCCCc1c[nH]c2ccc(F)cc12 |  | 0.65 |  |  |
| CCCNCCc1c[nH]c2ccc(F)cc12 | 0.8 | 0.46 |  |  |
| CCN(CC)CCc1c[nH]c2ccc(F)cc12 |  | 0.51 |  |  |
| NCc1c[nH]c2ccc(F)cc12 | 0.9 | > 1 |  |  |
| CNCCc1c[nH]c2ccc(F)cc12 | 0.2 | 0.65 |  |  |
| CCCCNCCc1c[nH]c2ccc(F)cc12 | 1.03 | 0.25 |  |  |
| CCNCCCc1c[nH]c2ccc(F)cc12 | 0.3 | 0.19 |  |  |
| CN(C)CCCc1c[nH]c2ccc(F)cc12 |  | 0.049 |  |  |
| CCCNCCCc1c[nH]c2ccc(F)cc12 | 0.17 | 0.34 |  |  |
| CN1CCN(Cc2c[nH]c3ccc(F)cc23)CC1 | 1 | > 1 |  |  |
| NCCCCc1c[nH]c2ccc(F)cc12 |  | 0.012 | 1.1 | 360 |
| CCCCNCCCc1c[nH]c2ccc(F)cc12 | 1.5 | 0.017 |  |  |
| CN(C)CCc1c[nH]c2ccc(F)cc12 |  | 0.58 |  |  |
